Measurements published in ChEMBL document CHEMBL2029305, “N-Acyl and N-sulfonyloxazolidine-2,4-diones are pseudo-irreversible inhibitors of serine proteases” (Bioorg Med Chem Lett, 2012).
Active and inactive are the calls of the source. The rule behind the calls is not given here.

Legend:
Sus scrofa [1] = organism: Sus scrofa; assay: Inhibition of porcine pancreatic elastase using N-Suc-(L-Ala)3-p-nitroaniline at 300 molar excess
Outline: (§1)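 Pre-incubation of PPE with 300- or 600-fold molar excess of inhibitor; residual activity measured with N-Suc-(L-Ala)3-p-nitroanilide.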

[2] = Half life of the compound in phosphate buffer at pH 7.4; assay type: physicochemical
Outline: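 Hydrolysis in phosphate buffer, pH 7.4, at 37 °C; half-life in min.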

Neutrophil elastase = target: T1, Neutrophil elastase (Homo sapiens, UniProt P08246); assay: Inhibition of human neutrophil elastase using chromogenic substrate (N-MeOSuc-Ala-Ala-Pro-Val-p-nitroanilide after 120 mins
T1 sequence (P08246 whole entry): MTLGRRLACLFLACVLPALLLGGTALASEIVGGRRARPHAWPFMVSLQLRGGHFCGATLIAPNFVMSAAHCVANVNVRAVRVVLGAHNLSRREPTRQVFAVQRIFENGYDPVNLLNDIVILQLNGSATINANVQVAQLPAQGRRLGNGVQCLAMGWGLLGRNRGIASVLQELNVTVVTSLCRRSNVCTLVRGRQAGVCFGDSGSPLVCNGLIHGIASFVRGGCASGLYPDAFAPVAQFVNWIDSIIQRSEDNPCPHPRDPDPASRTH

Sus scrofa [3] = organism: Sus scrofa; assay: Inhibition of porcine pancreatic elastase using N-Suc-(L-Ala)3-p-nitroaniline at 50 to 500 uM; conditions: TDE = time-dependent effect
Sus scrofa [4] = organism: Sus scrofa; assay: Inhibition of porcine pancreatic elastase using N-Suc-(L-Ala)3-p-nitroaniline
Sus scrofa [5] = organism: Sus scrofa; assay: Inhibition of porcine pancreatic elastase using N-Suc-(L-Ala)3-p-nitroaniline assessed as remaining activity at 2.5 to 500 uM after 15 mins
Outline: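 PPE (5 µM) with inhibitor 2.5–500 µM in pH 7.25 HEPES, 15 min incubation; aliquots assayed for remaining activity (vt/v0) versus [I]/[E]0 ratio to estimate equivalents needed for inactivation.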

[6] = Drug degradation in CD3ONa/CD3OD solution assessed as 2-(methoxycarbonyloxy)propan-2-yl 4-methoxybenzoylcarbamate formation at room temperature for 15 mins by 1H-NMR analysis in the presence of sodium methoxide; assay type: physicochemical; conditions: 0.25 h
[7] = Drug degradation in methanol assessed as methyl 4-methoxybenzoate formation at room temperature for 10 mins by TLC analysis in the presence of sodium methoxide; assay type: physicochemical
[8] = Drug degradation in methanol assessed as 2-(methoxycarbonyloxy)propan-2-yl 4-methoxybenzoylcarbamate formation at room temperature for 10 mins by TLC analysis in the presence of sodium methoxide; assay type: physicochemical
Cathepsin G = target: T2, Cathepsin G (Homo sapiens, UniProt P08311); assay: Inhibition of cathepsin G using Suc-Ala-Ala-Pro-Phe-p-nitroanilide as substrate after 30 mins
T2 sequence (P08311 whole entry): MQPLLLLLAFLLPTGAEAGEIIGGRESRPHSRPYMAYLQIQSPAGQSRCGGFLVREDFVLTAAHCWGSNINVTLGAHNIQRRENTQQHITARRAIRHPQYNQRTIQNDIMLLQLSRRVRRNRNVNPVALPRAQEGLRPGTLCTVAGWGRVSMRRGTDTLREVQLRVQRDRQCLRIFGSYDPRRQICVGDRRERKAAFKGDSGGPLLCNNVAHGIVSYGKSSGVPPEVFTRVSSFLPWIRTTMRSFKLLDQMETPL

[9] = Drug degradation in CD3ONa/CD3OD solution assessed as methyl 4-methoxybenzoate formation at room temperature after 15 mins by 1H-NMR analysis in the presence of sodium methoxide; assay type: physicochemical; conditions: 0.25 h
Sus scrofa [10] = organism: Sus scrofa; assay: Inhibition of porcine pancreatic elastase using N-Suc-(L-Ala)3-p-nitroaniline at 600 molar excess; outline: as §1

| Compound | inhibition (Sus scrofa [1]) | half-life [2] [min] | IC50 (Neutrophil elastase) [µM] | inhibition (Sus scrofa [3]) | inhibition (Sus scrofa [4]) | Activity (Sus scrofa [5]) [%] | also measured |
| --- | --- | --- | --- | --- | --- | --- | --- |
| CC1(C)OC(=O)N(c2ccc([N+](=O)[O-])cc2)C1=O | inactive |  | > 500 |  |  |  |  |
| COc1ccc(N2C(=O)OC(C)(C)C2=O)cc1 | inactive |  | > 500 |  |  |  |  |
| CC1OC(=O)N(Cc2ccccc2)C1=O (stereo not drawn) |  |  | > 500 |  |  |  | inhibition (Sus scrofa [10]): inactive |
| COc1ccc(N2C(=O)OC(C)C2=O)cc1 (stereo not drawn) |  |  | > 500 |  |  |  | inhibition (Sus scrofa [10]): inactive |

Second part, led by results:

| inhibition (Sus scrofa [1]) | half-life [2] [min] | IC50 (Neutrophil elastase) [µM] | inhibition (Sus scrofa [3]) | inhibition (Sus scrofa [4]) | Activity (Sus scrofa [5]) [%] | Compound | also measured |
| --- | --- | --- | --- | --- | --- | --- | --- |
| inactive | 38.7 | > 500 |  |  |  | CC1OC(=O)N(c2ccc([N+](=O)[O-])cc2)C1=O (stereo not drawn) |  |
|  |  | 15.6 | tde | Dose-dependent effect | < 20 | COc1ccc(C(=O)N2C(=O)OC(c3ccccc3)C2=O)cc1 (stereo not drawn) |  |
|  |  | > 500 | tde | Dose-dependent effect | < 20 | COc1ccc(C(=O)N2C(=O)OC(C)C2=O)cc1 (stereo not drawn) |  |
|  | 16.7 | 10.2 | tde | Dose-dependent effect | < 20 | COc1ccc(C(=O)N2C(=O)OC(C)(C)C2=O)cc1 | Drug degradation [6]: Active; Drug degradation [7]: Active; Drug degradation [8]: Active; IC50 (Cathepsin G): 14.2 µM; Drug degradation [9]: Active |
|  | 6.86 | 2.6 | tde | Dose-dependent effect | < 20 | Cc1ccc(S(=O)(=O)N2C(=O)OC(C)(C)C2=O)cc1 |  |
|  |  | 15.6 | tde | Dose-dependent effect |  | CC1(C)OC(=O)N(Cc2ccccc2)C1=O | IC50 (Cathepsin G): 2.1 µM |
